PubChem BioAssay
The source made the active and inactive calls.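 How the source made its calls, unless noted: active means inhibition of the reporter signal at or above 50%; inactive means inhibition below 50%.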

Experiments:
[1] = inhibitors of TNFa-induced NFkB p65 translocation, primary screen, imaging, HUVEC, MLSMR starter and 10KST1 sets (AID 438;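 active means inhibition above 20% together with a positive visual image hit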;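 further: compound added about 3h40 before a 20 min TNFalpha stimulation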;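 on inhibition: signal is the nuclear over cytoplasmic p65 intensity ratio per well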); details: HUVEC TNFa-induced p65 nuclear translocation; cell count: measured here: nuclei count (cytotoxicity indicator), at 2.08 µM; inhibition: at 2 µM, stronger effect = higher value, 0% TNFa-plus-vehicle, 100% no-TNFa wells
[2] = reduction of polyQ htt aggregates in cells – imaging, exon1htt(103Q)mCFP cells, high-content imaging, primary screen (AID 483;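 active means visual image review flags a hit and inhibition of aggregation exceeds 20%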;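 further: compound exposure lasted 3 days before fixation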;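 on nuclei count: percent of the per-plate median nuclei count of sample wells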); details: exon1htt(103Q)mCFP cell line, aggregate imaging, at 2 µM; inhibition of aggregation: stronger effect = higher value; nuclei count: measured here: cell count, toxicity
[3] = endothelial E-selectin expression blockers – imaging, HUVEC, immunofluorescence, MLSMR starter and 10KST1 sets, primary screen (AID 487;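 active means visually confirmed hit in the image check and inhibition above 20%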;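 on inhibition: signal is fraction of cell area covered by stained E-selectin grains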;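 on nuclei count: 100% = median nuclei count of all wells on the same plate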); details: HUVEC TNFalpha-induced E-selectin immunofluorescence imaging, at 2 µM; inhibition: stronger effect = higher value; nuclei count: measured here: cell number, toxicity
[4] = target: Voltage-gated potassium channel subunit beta-2 (Rattus norvegicus) (UniProt P62483); experiment: inhibitors of rat Kvbeta2 reductase activity – biochemical, NADPH fluorescence, primary screen (AID 622;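 active means fluorescence slope higher than the sample average by over 3 SD, cut at about -0.22 in these data, passing the limit was not always enough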;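 further: slope of raw intensity against log time taken from 70 to 1610 s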); details: recombinant KvBeta, 4-cyanobenzaldehyde reduction, at 10 µM, stronger effect = higher value
Chain of Voltage-gated potassium channel subunit beta-2 (Rattus norvegicus) (P62483 whole entry, looked up): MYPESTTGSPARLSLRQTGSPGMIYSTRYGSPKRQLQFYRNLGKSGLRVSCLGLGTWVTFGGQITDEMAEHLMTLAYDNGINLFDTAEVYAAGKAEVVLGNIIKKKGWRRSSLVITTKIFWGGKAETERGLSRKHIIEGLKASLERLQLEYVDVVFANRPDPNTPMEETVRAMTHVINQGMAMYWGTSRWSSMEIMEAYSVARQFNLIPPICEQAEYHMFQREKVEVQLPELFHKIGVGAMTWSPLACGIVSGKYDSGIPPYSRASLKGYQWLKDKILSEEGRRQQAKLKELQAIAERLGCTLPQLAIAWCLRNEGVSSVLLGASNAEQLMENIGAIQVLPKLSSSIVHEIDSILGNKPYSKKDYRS

[5] = target: Voltage-gated potassium channel subunit beta-2 (Rattus norvegicus) (UniProt P62483); experiment: enhancers of rat Kvbeta2 NADPH turnover – biochemical, NADPH fluorescence, primary screen (AID 623;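 active means NADPH fluorescence slope more negative than the mean of all samples by about 3 SD, 99.7% confidence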;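 further: fluorescence intensity change per second fitted from 20 to 320 s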); details: Recombinant KvBeta, NADPH fluorescence decrease slope, 10 min; at 10 µM; stronger effect = lower value
[6] = target: Muscarinic acetylcholine receptor M4 (Homo sapiens) (UniProt P08173); experiment: M4-linked GIRK flux change, two-sided – cell-based, HEK293 M4/GIRK, thallium flux, BTC-AM, M4 allosteric agonist project, primary screen (AID 625;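 active means fluorescence slope after compound addition differing from the mean of all tested samples at 99.7% confidence, mostly higher but some lower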;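 further: thallium influx through GIRK channels coupled to M4 in HEK293 cells with BTC-AM dye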); details: at 10 µM, actives lie on both sides
Chain of Muscarinic acetylcholine receptor M4 (Homo sapiens) (P08173 whole entry, looked up): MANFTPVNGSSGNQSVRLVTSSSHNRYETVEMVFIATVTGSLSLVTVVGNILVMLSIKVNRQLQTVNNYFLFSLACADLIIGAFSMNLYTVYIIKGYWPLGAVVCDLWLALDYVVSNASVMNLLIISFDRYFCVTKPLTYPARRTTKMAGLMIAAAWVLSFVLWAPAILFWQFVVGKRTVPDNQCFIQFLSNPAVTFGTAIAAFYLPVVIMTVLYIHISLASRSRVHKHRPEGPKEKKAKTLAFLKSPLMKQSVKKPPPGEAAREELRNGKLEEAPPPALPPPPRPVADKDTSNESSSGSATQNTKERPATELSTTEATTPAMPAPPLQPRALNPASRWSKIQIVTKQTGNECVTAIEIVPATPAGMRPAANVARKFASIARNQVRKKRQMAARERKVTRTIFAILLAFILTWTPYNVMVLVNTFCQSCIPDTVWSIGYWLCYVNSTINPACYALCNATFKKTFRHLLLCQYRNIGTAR
Method in brief: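 System: HEK293 cells with M4 receptor and GIRK channels | Incubation: Cells overnight at 37 °C, BTC-AM loading 1 h, reads 2 min total | Technique: Kinetic BTC-AM fluorescence sampled at 1 Hz, 10 s pre-addition baseline | Measure: Post-addition slope, 15–24 s, of baseline-normalized fluorescence | Control set: Carbachol positive, DMSO negative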

[7] = blockers of RIG-like receptor reporter activation – cell-based, Sendai virus stimulus, luciferase, 10K MLSCN set, TLR/RLR signaling modifier project, primary screen (AID 602276;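 active means inhibition at or above 50% at 10 µM; inactive means inhibition below 50%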;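 further: firefly luciferase from ISG56 promoter only with Renilla not read in this screen; 0% = Sendai virus plus DMSO and 100% = medium plus DMSO without virus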); details: HEK293 RL24 IRF3 luciferase reporter, at 10 µM, stronger effect = higher value
[8] = TLR3 IRF3 reporter activation blockers – cell-based, poly I:C stimulus, luciferase, 10K MLSCN set, primary screen (AID 602277); details: HEK293-TLR3 RL24 IRF3 luciferase reporter, at 10 µM, stronger effect = higher value

Structure (SMILES)	cell count [1]	inhibition [1]	inhibition of aggregation [2]	nuclei count [2] [%]	inhibition [3]	nuclei count [3] [%]	fluorescence slope [4]	NADPH fluorescence slope [5]	fluorescence slope [6]	inhibition [7]	inhibition [8]
CCOc1ccc(C(CC(=O)O)NC(=O)c2ccco2)cc1OC (centres undefined)	562	1.8% (inactive)	-9.7% (inactive)	113	22.7% (inactive)	106	-0.35 (inactive)	-3.7e-05 (inactive)	0.00565 (inactive)	9.42% (inactive)	29.4% (inactive)
COc1ccc(S(=O)(=O)n2ccnc2)c2cccnc12	442	-21.1% (inactive)	1% (inactive)	82	20.6% (inactive)	85.1	-0.358 (inactive)	7.3e-05 (inactive)	0.00671 (inactive)	0.31% (inactive)	8.74% (inactive)
c1ccc2[nH]c(CSc3nnc(-c4ccncc4)o3)nc2c1	388	-5% (inactive)	5.8% (inactive)	83	-20.9% (inactive)	90.8	-0.497 (inactive)	1e-06 (inactive)	0.00421 (inactive)	7.74% (inactive)	13.2% (inactive)
O=C(O)c1cnn2c1NC(c1ccc(F)cc1)CC2C(F)(F)F (centres undefined)	613	10.2% (inactive)	-6.3% (inactive)	99.2	-85.7% (inactive)	116	-0.472 (inactive)	-4.5e-05 (inactive)	0.00543 (inactive)	10.7% (inactive)	1.93% (inactive)
Cn1c(=O)c2c(nc(SCC(=O)O)n2Cc2cccc(C(F)(F)F)c2)n(C)c1=O	204	-0.8% (inactive)	-19.7% (inactive)	77.2	9.2% (inactive)	74.6	-0.531 (inactive)	6.2e-06 (inactive)	0.0052 (inactive)	15.4% (inactive)	13.8% (inactive)
CCn1cc(C(=O)Nc2cc3c(cc2NC(C)=O)OCCO3)c(=O)c2ccc(C)nc21	315	5.7% (inactive)	-17.4% (inactive)	114	-39.4% (inactive)	115	-0.49 (inactive)	-0.000144 (active)	0.00463 (inactive)	18.1% (inactive)	16.9% (inactive)
CC(C)=CCSc1nnc(CCNC(=O)OC(C)(C)C)o1	391	14.5% (inactive)	17.1% (inactive)	90	22.3% (inactive)	95.7	-0.402 (inactive)	8.7e-05 (inactive)	0.00571 (inactive)	9.62% (inactive)	12.6% (inactive)
CCOC(=O)c1[nH]c2ccccc2c1NC(=O)c1ccco1	671	-8.6% (inactive)	4.2% (inactive)	87.8	52.3% (inactive)	102	-0.332 (inactive)	-6.5e-05 (inactive)	0.00748 (inactive)	17.1% (inactive)	21.7% (inactive)
O=C(O)CCn1c(SCc2ccccc2)nc2ccccc21	423	-4.4% (inactive)	25% (inactive)	73.9	-33.6% (inactive)	93.6	-0.505 (inactive)	-2.4e-05 (inactive)	0.00554 (inactive)	-9.99% (inactive)	-40.3% (inactive)
COc1cc(C)nc(NS(=O)(=O)c2ccc(C)cc2)n1	399	3.9% (inactive)	-0.3% (inactive)	97.2	-45.6% (inactive)	109	-0.563 (inactive)	-2.7e-05 (inactive)	0.00648 (inactive)	20.8% (inactive)	23% (inactive)
CC(C)(C)NC(=O)C(c1ccco1)N(C(=O)Cn1nnc(-c2ccc(F)cc2)n1)c1ccccc1 (centres undefined)	422	9.2% (inactive)	-1.8% (inactive)	99.8	-146% (inactive)	122	-0.551 (inactive)	8.1e-06 (inactive)	0.00525 (inactive)	15.8% (inactive)	26.6% (inactive)
Nc1nc2ccccc2n1/N=C/c1ccc(Br)cc1	334	-2.9% (inactive)	-2.4% (inactive)	87.2	12.6% (inactive)	92.2	-0.47 (inactive)	-3.8e-05 (inactive)	0.00585 (inactive)	-55% (inactive)	-127% (inactive)
Cn1c2ccccc2c2c(C(=O)NCCCN3CCCC3=O)cn(C3CCCCC3)c(=O)c21	592	-17.5% (inactive)	-29.3% (inactive)	112	20.1% (inactive)	110	-0.428 (inactive)	3.4e-05 (inactive)	0.00608 (inactive)	9.9% (inactive)	15.9% (inactive)
CCN1CCN(C(=O)c2ccc3c(=O)n(C4CCCC4)c(=S)[nH]c3c2)CC1	507	-4.3% (inactive)	8.5% (inactive)	82.3	-19.6% (inactive)	111	-0.517 (inactive)	6.6e-05 (inactive)	0.00572 (inactive)	-15.8% (inactive)	-6.81% (inactive)
